Results: publication PMC9898299 (Heliyon, 2023)

Experiments:
U937 cells = assay: CellTiter-Glo Luminescent cell viability assay; format: cell-based, human; details: for inhibition at 25 µM / inhibition at 50 µM / inhibition at 100 µM / inhibition at 200 µM: Homo sapiens, U-937, 72 h, read-out: Percent inhibition at different concentrations of compounds (antiproliferative); for Percent inhibition at different concentrations of compounds (antiproliferative): U937 cells, 72 h, relative to Mitomycin C = 100%
Procedure, shortened: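 Human myeloid leukaemia U937 cells exposed to a range of test compound concentrations for 72 h, with Mitomycin C as positive control and DMSO diluent as negative control. CellTiter-Glo reagent added at an equal volume to the medium, mixed 2 min for lysis, then held 10 min at room temperature before luminescence was read. Viability was computed as RLU test ×100/RLU control. Half-maximal inhibitory concentration was fitted from the dose series.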

[1] = LDH release cytotoxicity assay; format: cell-based; details: human, U937 cells
Procedure, shortened: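 U937 cells were plated in 96-well format and given various test compound concentrations, with Triton X100 as positive cytotoxicity control, for 4 h at 37 °C. Plates were spun 5 min at 1000 RPM, and supernatant was moved to a fresh plate with LDH detection reagent for 10 min at room temperature in the dark. Optical density was then read, and half-maximal concentration was derived from the doses.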

Molecule	inhibition at 25 µM (U937 cells)	inhibition at 50 µM (U937 cells)	inhibition at 100 µM (U937 cells)	inhibition at 200 µM (U937 cells)	inhibition at 4 h, 12.5 µM [1]	inhibition at 4 h, 25 µM [1]	inhibition at 4 h, 50 µM [1]	inhibition at 4 h, 100 µM [1]	Percent inhibition at different concentrations of compounds (antiproliferative) (U937 cells; 25 μM)	Percent inhibition at different concentrations of compounds (antiproliferative) (U937 cells; 50 μM)	Percent inhibition at different concentrations of compounds (antiproliferative) (U937 cells; 100 μM)	Percent inhibition at different concentrations of compounds (antiproliferative) (U937 cells; 200 μM)
COC(=O)COc1cccc(NC(=O)C2(c3ccccc3)CC2)c1 [Compound 8a, Methyl 2-(3-(1-phenylcyclopropane-1-carboxamido)phenoxy)acetate]	28%	28%	102%	100%	-1%	2%	2%	1%				
COC(=O)COc1ccc(NC(=O)C2(c3ccccc3)CC2)cc1 [Compound 8b, Methyl 2-(4-(1-phenylcyclopropane-1-carboxamido)phenoxy)acetate]	41%	44%	102%	101%	-2%	-3%	-2%	-2%				
COC(=O)COc1ccc(NC(=O)C2(c3ccccc3)CC2)c(C)c1 [Compound 8c, Methyl 2-(3-methyl-4-(1-phenylcyclopropane-1-carboxamido)phenoxy)acetate]	37%	63%	102%	101%	0%	-1%	0%	-1%				
COC(=O)COc1ccc(NC(=O)C2(c3ccccc3)CC2)cc1Br [Compound 8d, Methyl 2-(2-bromo-4-(1-phenylcyclopropane-1-carboxamido)phenoxy)acetate]	15%	24%	100%	101%	-1%	0%	3%	-3%				
COC(=O)COc1cccc(NC(=O)C2(c3cccc(C)c3)CC2)c1 [Compound 8e, Methyl 2-(3-(1-(m-tolyl)cyclopropane-1-carboxamido)phenoxy)acetate]	46%	45%	59%	101%	-3%	-4%	-1%	-1%				
COC(=O)COc1ccc(NC(=O)C2(c3cccc(C)c3)CC2)cc1 [Compound 8f, Methyl 2-(4-(1-(m-tolyl)cyclopropane-1-carboxamido)phenoxy)acetate]	34%	36%	32%	100%	-1%	-1%	0%	0%				
COC(=O)COc1ccc(NC(=O)C2(c3cccc(C)c3)CC2)c(C)c1 [Compound 8g, Methyl 2-(3-methyl-4-(1-(m-tolyl)cyclopropane-1-carboxamido)phenoxy)acetate]	18%	25%	89%	100%	0%	0%	1%	0%				
COC(=O)COc1cccc(NC(=O)C2(c3ccc(OC)cc3)CC2)c1 [Compound 8h, Methyl 2-(3-(1-(4-methoxyphenyl)cyclopropane-1-carboxamido)phenoxy)acetate]	17%	80%	98%	100%	0%	3%	0%	-2%				
COC(=O)COc1ccc(NC(=O)C2(c3ccc(OC)cc3)CC2)cc1 [Compound 8i, Methyl 2-(4-(1-(4-methoxyphenyl)cyclopropane-1-carboxamido)phenoxy)acetate]	28%	38%	80%	101%	-3%	0%	-2%	-2%				
COC(=O)COc1ccc(NC(=O)C2(c3ccc(F)cc3)CC2)cc1 [Compound 8j, Methyl 2-(4-(1-(4-fluorophenyl)cyclopropane-1-carboxamido)phenoxy)acetate]	-12%	39%	76%	101%	0%	-1%	-2%	-1%				
COC(=O)COc1ccc(NC(=O)C2(c3ccc(F)cc3)CC2)c(C)c1 [Compound 8k, Methyl 2-(4-(1-(4-fluorophenyl)cyclopropane-1-carboxamido)-3-methylphenoxy)acetate]	32%	74%	101%	102%	0%	0%	-1%	4%				
COC(=O)COc1cccc(NC(=O)C2(c3ccc(Cl)cc3)CC2)c1 [Compound 8l, Methyl 2-(3-(1-(4-chlorophenyl)cyclopropane-1-carboxamido)phenoxy)acetate]	63%	96%	101%	102%	-1%	-1%	0%	2%				
COC(=O)COc1ccc(NC(=O)C2(c3ccc(Cl)cc3)CC2)cc1 [Compound 8m, Methyl 2-(4-(1-(4-chlorophenyl)cyclopropane-1-carboxamido)phenoxy)acetate]	39%	49%	99%	101%	-1%	1%	1%	0%				
COC(=O)COc1ccc(NC(=O)C2(c3ccc(Cl)cc3)CC2)c(C)c1 [Compound 8n, Methyl 2-(4-(1-(4-chlorophenyl)cyclopropane-1-carboxamido)-3-methylphenoxy)acetate]	28%	33%	101%	101%	0%	-1%	1%	-1%				
COC(=O)COc1ccc(NC(=O)C2(c3ccc(Cl)cc3)CC2)cc1Br [Compound 8o, Methyl 2-(2-bromo-4-(1-(4-chlorophenyl)cyclopropane-1-carboxamido)phenoxy)acetate]	52%	77%	102%	102%	0%	-2%	-2%	-4%				
COC(=O)COc1cccc(NC(=O)C2(c3cccc(Br)c3)CC2)c1 [Compound 8p, Methyl 2-(3-(1-(3-bromophenyl)cyclopropane-1-carboxamido)phenoxy)acetate]	37%	60%	101%	102%	0%	-1%	0%	0%				
COC(=O)COc1ccc(NC(=O)C2(c3cccc(Br)c3)CC2)c(C)c1 [Compound 8r, Methyl 2-(4-(1-(3-bromophenyl)cyclopropane-1-carboxamido)-3-methylphenoxy)acetate]	27%	84%	100%	101%	-1%	-1%	1%	-2%				
COC(=O)COc1ccc(NC(=O)C2(c3ccc(Cl)c(Cl)c3)CC2)cc1 [Compound 8s, Methyl 2-(4-(1-(3,4-dichlorophenyl)cyclopropane-1-carboxamido)phenoxy)acetate]	40%	64%	102%	102%	4%	0%	-1%	0%				
Methyl 2-(4-(1-(3-bromophenyl)cyclopropane-1-carboxamido)-3-methylphenoxy)acetate [Compound 8q]									26%	45%	102%	102%
